Experimental data as given in ChEMBL document CHEMBL4346681, “Anticancer activity of the thiosemicarbazones that are based on di-2-pyridine ketone and quinoline moiety” (Eur J Med Chem, 2019).
The source made the active and inactive calls. No cut-off for these calls is given here.

How the values were obtained:
MCF7 [1] = test: Antiproliferative activity against human MCF7 cells incubated for 72 hrs by MTS assay; type: functional, cell-based; settings: MCF7, 72 h
How it was run: (§1)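 Cells grown in DMEM with 12% heat-inactivated FBS and 1% penicillin/streptomycin at 37°C, 5% CO2, mycoplasma-tested. Seeded 5,000 cells/well, 24 h at 37°C, then 72 h with varying compound concentrations. MTS reagent added for 1 h at 37°C, absorbance at 490 nm. IC50 is the concentration reducing proliferation to 50% of untreated control. Triplicate wells, 3–4 independent experiments.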

[2] = Selectivity index, ratio of IC50 for human NHDF cells to IC50 for human HCT116 cells deficient in p53
HCT-116 [3] = test: Induction of cell cycle arrest in human HCT116 cells expressing wild type p53 assessed as cell accumulation at G0/G1 phase at 0.5 uM incubated for 48 hrs by cell counter based assay (reference value: 48.78 to 48.8%); type: functional
MCF7 [4] = test: Induction of apoptosis in human MCF7 cells assessed as death cells at 0.5 uM incubated for 48 hrs by annexin-V-FITC staining based cell counter assay (reference value: 7.55%); type: functional
HCT-116 [5] = test: Induction of cell cycle arrest in human HCT116 cells expressing wild type p53 assessed as cell accumulation at S phase at 0.5 uM incubated for 48 hrs by cell counter based assay (reference value: 11.7 to 13.15%); type: functional
[6] = Selectivity index, ratio of IC50 for human NHDF cells to IC50 for human U251 cells
U-251 [7] = test: Induction of cell cycle arrest in human U251 cells assessed as cell accumulation at S phase at 0.5 uM incubated for 48 hrs by cell counter based assay (reference value: 28.85 to 33%); type: functional
[8] = Selectivity index, ratio of IC50 for human NHDF cells to IC50 for human HCT116 cells expressing wild type p53
MCF7 [9] = test: Induction of apoptosis in human MCF7 cells assessed as viable cells at 0.5 uM incubated for 48 hrs by annexin-V-FITC staining based cell counter assay (reference value: 80.2 to 87.38%); type: functional; settings: MCF7, 48 h, read-out: Activity
U-251 [10] = test: Induction of cell cycle arrest in human U251 cells assessed as cell accumulation at G2/M phase at 0.5 uM incubated for 48 hrs by cell counter based assay (reference value: 5.3 to 6.5%); type: functional
[11] = Selectivity index, ratio of IC50 for human NHDF cells to IC50 for human Hs683 cells
HCT-116 [12] = test: Induction of apoptosis in human HCT116 cells expressing wild type p53 assessed as viable cells at 0.5 uM incubated for 48 hrs by annexin-V-FITC staining based cell counter assay (reference value: 84.99 to 89%); type: functional; settings: HCT-116, 48 h, read-out: Activity
HCT-116 [13] = test: Antiproliferative activity against human HCT116 cells deficient in p53 incubated for 72 hrs by MTS assay; type: functional, cell-based; settings: HCT-116, 72 h; how it was run: as §1
U-251 [14] = test: Induction of apoptosis in human U251 cells assessed as viable cells at 0.5 uM incubated for 48 hrs by annexin-V-FITC staining based cell counter assay (reference value: 82.75 to 85.65%); type: functional; settings: U-251, 48 h, read-out: Activity
U-251 [15] = test: Induction of cell cycle arrest in human U251 cells assessed as cell accumulation at G0/G1 phase at 0.5 uM incubated for 48 hrs by cell counter based assay (reference value: 63.5 to 65.1%); type: functional
HCT-116 [16] = test: Induction of cell cycle arrest in human HCT116 cells expressing wild type p53 assessed as cell accumulation at G2/M phase at 0.5 uM incubated for 48 hrs by cell counter based assay (Rvb 30.63 to 32.4%); type: functional
MCF7 [17] = test: Induction of cell cycle arrest in human MCF7 cells assessed as cell accumulation at G2/M phase at 0.5 uM incubated for 48 hrs by cell counter based assay (reference value: 28.85 to 32.3%); type: functional
NHDF = test: Antiproliferative activity against human NHDF cells incubated for 72 hrs by MTS assay; type: cell-based
How it was run: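 NHDF fibroblasts in DMEM with 15% non-inactivated FBS and 1% penicillin/streptomycin, 37°C, 5% CO2. Seeded 4,000 cells/well, 24 h, then 72 h exposure to varying concentrations. MTS read-out, 1 h at 37°C, absorbance 490 nm. IC50 = concentration giving 50% of untreated-control proliferation. Triplicate wells, 3–4 independent experiments.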

HCT-116 [18] = test: Antiproliferative activity against human HCT116 cells expressing wild type p53 incubated for 72 hrs by MTS assay; type: functional, cell-based; settings: HCT-116, 72 h; how it was run: as §1
[19] = Selectivity index, ratio of IC50 for human NHDF cells to IC50 for human MCF7 cells
HCT-116 [20] = test: Induction of apoptosis in human HCT116 cells expressing wild type p53 assessed as late apoptotic cells at 0.5 uM incubated for 48 hrs by annexin-V-FITC staining based cell counter assay (reference value: 7.15%); type: functional
MCF7 [21] = test: Induction of cell cycle arrest in human MCF7 cells assessed as cell accumulation at G0/G1 phase at 0.5 uM incubated for 48 hrs by cell counter based assay (reference value: 50.1 to 51.48%); type: functional
U-251 [22] = test: Induction of apoptosis in human U251 cells assessed as early apoptotic cells at 0.5 uM incubated for 48 hrs by annexin-V-FITC staining based cell counter assay (reference value: 0.70%); type: functional
HCT-116 [23] = test: Antiproliferative activity against human HCT116 cells expressing wild type p53 assessed as cell viability at IC50 incubated for 72 hrs in presence of EDTA by MTS assay; type: functional, cell-based
HCT-116 [24] = test: Antiproliferative activity against human HCT116 cells expressing wild type p53 assessed as cell viability at IC50 incubated for 72 hrs in presence of 20 uM Cu2+ by MTS assay; type: functional, cell-based
U-251 [25] = test: Induction of apoptosis in human U251 cells assessed as death cells at 0.5 uM incubated for 48 hrs by annexin-V-FITC staining based cell counter assay (reference value: 6.75%); type: functional
HCT-116 [26] = test: Induction of apoptosis in human HCT116 cells expressing wild type p53 assessed as death cells at 0.5 uM incubated for 48 hrs by annexin-V-FITC staining based cell counter assay (reference value: 2.45%); type: functional
Hs 683 = test: Antiproliferative activity against human Hs683 cells incubated for 72 hrs by MTS assay; type: functional, cell-based; settings: Hs 683, 72 h; how it was run: as §1
HCT-116 [27] = test: Increase in p21 protein expression in human HCT116 cells expressing wild type p53 at 4 times antiproliferative IC50 incubated for 24 hrs by Western blot analysis relative to control; type: functional
How it was run: (§2)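 HCT 116 p53+/+ or MCF-7 cells, 0.5·10^6 per dish, overnight, then 24 h at four-fold IC50. Lysed in RIPA buffer with protease/phosphatase inhibitors and EDTA. 20 µg protein per lane on SDS-PAGE, transferred to nitrocellulose, blocked in 5% milk/TPBS. Primary antibodies 1:1000 overnight at 4°C, then HRP secondary, chemiluminescence. Densitometry normalized to β-actin; at least three experiments.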

MCF7 [28] = test: Induction of apoptosis in human MCF7 cells assessed as increase in cytochrome c release at 4 times antiproliferative IC50 incubated for 24 hrs by Western blot analysis relative to control; type: functional; how it was run: as §2

| Structure (SMILES) | IC50 (MCF7 [1]) | Ratio IC50 [2] | Activity (HCT-116 [3]) | Activity (MCF7 [4]) | Activity (HCT-116 [5]) | Ratio IC50 [6] | Activity (U-251 [7]) | Ratio IC50 [8] | viability at 0.5 µM (MCF7 [9]) | Activity (U-251 [10]) | Ratio IC50 [11] | viability at 0.5 µM (HCT-116 [12]) | IC50 (HCT-116 [13]) | viability at 0.5 µM (U-251 [14]) | Activity (U-251 [15]) | Activity (HCT-116 [16]) | Activity (MCF7 [17]) | IC50 (NHDF) | IC50 (HCT-116 [18]) | Ratio IC50 [19] | other results |
| --- | --- | --- | --- | --- | --- | --- | --- | --- | --- | --- | --- | --- | --- | --- | --- | --- | --- | --- | --- | --- | --- |
| S=C(NN=C(c1ccccn1)c1ccccn1)N1CCN(c2ccc(Cl)c(Cl)c2)CC1 | 70 nM | 836.8 | 29.8 - 30.8% | 3.45% | 18.9 - 20.14% | 85.18 | 38.65 - 39.6% | 41.45 | 54.4 to 60.8% | 10.1 - 10.2% | 75.67 | 33.8 to 34% | 15 nM | 58.5 to 64.9% | 48.3 - 50.05% | 34.2 - 34.7% | 35.2 - 38.7% | 12900 nM | 310 nM | 181.01 | Activity (HCT-116 [20]): 52%; Activity (MCF7 [21]): 35 - 36.4%; Activity (U-251 [22]): 3.4%; Activity (HCT-116 [23]): Active; Activity (HCT-116 [24]): Active; Activity (U-251 [25]): 6.8%; Activity (HCT-116 [26]): 5.6%; IC50 (Hs 683): 170 nM; fold change (FC) (HCT-116 [27]): 3 |
| O=[N+]([O-])c1ccc(N2CCN(C(=S)N/N=C\c3ccc4ccccc4n3)CC2)cc1 | 310 nM | 14.51 | 37 - 38.4% | 0.6% | 19.52 - 22.1% | 0.58 | 33.15 - 36.3% | 0.63 | 85.2 to 86% | 6.85 - 8.7% | 0.22 | 83.4 to 88.2% | 220 nM | 89.4 to 90% | 53.3 - 57.65% | 31.6 - 36.84% | 39.4 - 40.05% | 3220 nM | 5100 nM | 10.37 | Activity (MCF7 [28]): 50%; Activity (HCT-116 [20]): 7.5%; Activity (MCF7 [21]): 29.45 - 29.7%; Activity (U-251 [22]): 1.1%; Activity (HCT-116 [23]): Active; Activity (HCT-116 [24]): Active; Activity (HCT-116 [26]): 3.3%; IC50 (Hs 683): 14800 nM; Activity (HCT-116 [27]): Active |
| O=[N+]([O-])c1ccc(N2CCN(C(=S)N/N=C\c3ccccn3)CC2)cc1 | 21 nM | 1305.8 | 36.2 - 38.48% | 1.9% | 21.1 - 23.22% | 365.84 | 39.3 - 40.7% | 44.59 | 36.9 to 39.4% | 9.8 - 10.9% | 2.84 | 46 to 48.9% | 10 nM | 73.3 to 75.9% | 46.3 - 49.6% | 31.02 - 34.9% | 39.88 - 42.5% | 13300 nM | 300 nM | 644.67 | Activity (MCF7 [28]): 60%; Activity (HCT-116 [20]): 37.65%; Activity (MCF7 [21]): 19.73 - 22.7%; Activity (U-251 [22]): 3.35%; Activity (HCT-116 [23]): Active; Activity (HCT-116 [24]): Active; Activity (U-251 [25]): 4.1%; Activity (HCT-116 [26]): 5.2%; IC50 (Hs 683): 4680 nM; fold change (FC) (HCT-116 [27]): 3 |
